ChEMBL document CHEMBL3600374, “Dual inhibitors of the dengue and West Nile virus NS2B-NS3 proteases: Synthesis, biological evaluation and docking studies of novel peptide-hybrids” (Bioorg Med Chem, 2015)
The source made the active and inactive calls. The calls are words filed in the database; no cut-off is given here.

Key:
[1] = biological target: Prothrombin (Homo sapiens) (UniProt P00734); assay: Inhibition of thrombin (unknown origin) using Boc-Val-Pro-Arg-AMC as substrate at 25 uM preincubated for 15 mins followed by substrate addition measured for 10 mins by FRET assay relative to control
[2] = biological target: Genome polyprotein (West Nile virus) (UniProt P06935); assay: Inhibition of WNV NS2B-NS3 protease expressed in Escherichia coli BL21 lambda (DE3) cells using Abz-Gly-Leu-Lys-Arg-Gly-Gly-3-(NO2)Tyr as substrate at 50 uM preincubated for 15 mins followed by substrate addition measured for 15 mins by FRET assay relative to control
Genome polyprotein [3] = biological target: T1, Genome polyprotein (West Nile virus, UniProt P06935); assay: Inhibition of WNV NS2B-NS3 protease expressed in Escherichia coli BL21 lambda (DE3) cells using Abz-Gly-Leu-Lys-Arg-Gly-Gly-3-(NO2)Tyr as substrate preincubated for 15 mins followed by substrate addition measured for 15 mins by FRET assay
Outline: (§1)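 IC50 by FRET assay at substrate 50 μM; DENV protease at 100 nM, WNV protease at 150 nM. Measured in triplicate.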

[4] = Inhibition of DENV serotype 2 NS2B-NS3 protease expressed in Escherichia coli BL21 lambda (DE3) cells using Abz-Nle-Lys-Arg-Arg-Ser-3-(NO2)Tyr as substrate preincubated for 15 mins followed by substrate addition measured for 15 mins by FRET assay; design: species or system dengue virus type 2; outline: as §1
dengue virus type 2 [5] = assay: Inhibition of DENV serotype 2 NS2B-NS3 protease expressed in Escherichia coli BL21 lambda (DE3) cells using Abz-Nle-Lys-Arg-Arg-Ser-3-(NO2)Tyr as substrate at 50 uM preincubated for 15 mins followed by substrate addition measured for 15 mins by FRET assay relative to control
dengue virus type 2 [6] = assay: Inhibition of DENV serotype 2 NS2B-NS3 protease expressed in Escherichia coli BL21 lambda (DE3) cells by HPLC-based assay
[7] = Inhibition of DENV serotype 2 NS2B-NS3 protease expressed in Escherichia coli BL21 lambda (DE3) cells using Abz-Nle-Lys-Arg-Arg-Ser-3-(NO2)Tyr as substrate preincubated for 15 mins followed by substrate addition measured for 15 mins by Dixon plot analysis; design: species or system dengue virus type 2
Outline: (§2)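 DENV serotype 2 protease, FRET read-out. Substrate at 50, 100, 150, 200 μM; inhibitor at 0, 0.25, 0.5, 1, 1.5, 2, 2.5, 3 μM; triplicates, two outliers of 96 values excluded. Ki taken from the Cheng-Prusoff plot (IC50 vs substrate, Y-intercept), the Dixon plot (mean of line intersections), or the Cornish-Bowden plot.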

dengue virus type 2 [8] = assay: Binding affinity to DENV serotype 2 NS2B-NS3 protease expressed in Escherichia coli BL21 lambda (DE3) cells at 0.5 to 48 uM by fluorescence quenching assay in presence of DENV protease inhibitor aprotinin
Outline: (§3)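 DENV protease held at 1 μM, aprotinin at 10 μM, inhibitor at 0, 0.5, 1, 2, 5, 10, 20, 30, 40, 48 μM. Read-out is the intrinsic Trp50 fluorescence of the protease, measured with and without aprotinin. Readings with aprotinin corrected for aprotinin's own fluorescence.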

dengue virus type 2 [9] = assay: Competitive inhibition of DENV serotype 2 NS2B-NS3 protease expressed in Escherichia coli BL21 lambda (DE3) cells using Abz-Nle-Lys-Arg-Arg-Ser-3-(NO2)Tyr as substrate at 0.25 to 3 uM preincubated for 15 mins followed by substrate addition measured for 15 mins by Cornish-Bowden plot analysis; outline: as §2
dengue virus type 2 [10] = assay: Binding affinity to DENV serotype 2 NS2B-NS3 protease expressed in Escherichia coli BL21 lambda (DE3) cells by fluorescence quenching assay in absence of DENV protease inhibitor aprotinin; outline: as §3
[11] = Competitive inhibition of DENV serotype 2 NS2B-NS3 protease expressed in Escherichia coli BL21 lambda (DE3) cells using Abz-Nle-Lys-Arg-Arg-Ser-3-(NO2)Tyr as substrate preincubated for 15 mins followed by substrate addition measured for 15 mins by Cheng-Prusoff plot analysis; design: species or system dengue virus type 2; outline: as §2
Genome polyprotein [12] = biological target: T1, Genome polyprotein; assay: Inhibition of WNV NS2B-NS3 protease expressed in Escherichia coli BL21 lambda (DE3) cells using Abz-Gly-Leu-Lys-Arg-Gly-Gly-3-(NO2)Tyr as substrate preincubated for 15 mins followed by substrate addition measured for 15 mins by Dixon plot analysis
Outline: (§4)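 WNV protease, FRET read-out. Substrate at 50, 100, 150, 200 μM; inhibitor at 0, 0.5, 1, 2, 3, 4, 5, 6 μM; triplicates repeated three times, 12 outliers of 288 values excluded. Ki taken from the Cheng-Prusoff plot (Y-intercept of IC50 vs substrate) or the Dixon plot (mean of line intersections).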

Genome polyprotein [13] = biological target: T1, Genome polyprotein; assay: Competitive inhibition of WNV NS2B-NS3 protease expressed in Escherichia coli BL21 lambda (DE3) cells using Abz-Gly-Leu-Lys-Arg-Gly-Gly-3-(NO2)Tyr as substrate preincubated for 15 mins followed by substrate addition measured for 15 mins by Cheng-Prusoff plot analysis; outline: as §4
[14] = biological target: Genome polyprotein (West Nile virus) (UniProt P06935); assay: Competitive inhibition of WNV NS2B-NS3 protease expressed in Escherichia coli BL21 lambda (DE3) cells using Abz-Gly-Leu-Lys-Arg-Gly-Gly-3-(NO2)Tyr as substrate at 0.5 to 6 uM preincubated for 15 mins followed by substrate addition measured for 15 mins by Cheng-Prusoff plot analysis; outline: as §4

T1 sequence (P06935 1371-1501 limits assumed): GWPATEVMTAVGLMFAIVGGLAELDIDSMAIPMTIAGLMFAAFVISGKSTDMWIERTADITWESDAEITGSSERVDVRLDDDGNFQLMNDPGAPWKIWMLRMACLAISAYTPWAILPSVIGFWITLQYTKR
T1 sequence (P06935 1502-2120 limits assumed): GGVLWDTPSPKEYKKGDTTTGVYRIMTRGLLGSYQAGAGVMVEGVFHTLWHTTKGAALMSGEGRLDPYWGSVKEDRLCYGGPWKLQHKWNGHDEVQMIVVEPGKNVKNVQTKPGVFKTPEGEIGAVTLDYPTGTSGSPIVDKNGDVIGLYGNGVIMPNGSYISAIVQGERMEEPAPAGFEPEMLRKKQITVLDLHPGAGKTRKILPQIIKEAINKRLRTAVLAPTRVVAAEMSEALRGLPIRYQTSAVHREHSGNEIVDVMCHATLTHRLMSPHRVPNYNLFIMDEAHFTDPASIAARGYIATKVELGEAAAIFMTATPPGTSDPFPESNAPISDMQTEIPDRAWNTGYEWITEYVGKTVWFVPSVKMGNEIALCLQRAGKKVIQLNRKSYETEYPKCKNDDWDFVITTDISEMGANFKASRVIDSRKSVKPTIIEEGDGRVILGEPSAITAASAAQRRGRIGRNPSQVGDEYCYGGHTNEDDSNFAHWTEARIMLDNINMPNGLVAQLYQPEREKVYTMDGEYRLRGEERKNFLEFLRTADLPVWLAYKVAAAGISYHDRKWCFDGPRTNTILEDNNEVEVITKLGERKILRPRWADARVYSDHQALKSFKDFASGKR
Genome polyprotein (West Nile virus), sequence (P06935 whole entry): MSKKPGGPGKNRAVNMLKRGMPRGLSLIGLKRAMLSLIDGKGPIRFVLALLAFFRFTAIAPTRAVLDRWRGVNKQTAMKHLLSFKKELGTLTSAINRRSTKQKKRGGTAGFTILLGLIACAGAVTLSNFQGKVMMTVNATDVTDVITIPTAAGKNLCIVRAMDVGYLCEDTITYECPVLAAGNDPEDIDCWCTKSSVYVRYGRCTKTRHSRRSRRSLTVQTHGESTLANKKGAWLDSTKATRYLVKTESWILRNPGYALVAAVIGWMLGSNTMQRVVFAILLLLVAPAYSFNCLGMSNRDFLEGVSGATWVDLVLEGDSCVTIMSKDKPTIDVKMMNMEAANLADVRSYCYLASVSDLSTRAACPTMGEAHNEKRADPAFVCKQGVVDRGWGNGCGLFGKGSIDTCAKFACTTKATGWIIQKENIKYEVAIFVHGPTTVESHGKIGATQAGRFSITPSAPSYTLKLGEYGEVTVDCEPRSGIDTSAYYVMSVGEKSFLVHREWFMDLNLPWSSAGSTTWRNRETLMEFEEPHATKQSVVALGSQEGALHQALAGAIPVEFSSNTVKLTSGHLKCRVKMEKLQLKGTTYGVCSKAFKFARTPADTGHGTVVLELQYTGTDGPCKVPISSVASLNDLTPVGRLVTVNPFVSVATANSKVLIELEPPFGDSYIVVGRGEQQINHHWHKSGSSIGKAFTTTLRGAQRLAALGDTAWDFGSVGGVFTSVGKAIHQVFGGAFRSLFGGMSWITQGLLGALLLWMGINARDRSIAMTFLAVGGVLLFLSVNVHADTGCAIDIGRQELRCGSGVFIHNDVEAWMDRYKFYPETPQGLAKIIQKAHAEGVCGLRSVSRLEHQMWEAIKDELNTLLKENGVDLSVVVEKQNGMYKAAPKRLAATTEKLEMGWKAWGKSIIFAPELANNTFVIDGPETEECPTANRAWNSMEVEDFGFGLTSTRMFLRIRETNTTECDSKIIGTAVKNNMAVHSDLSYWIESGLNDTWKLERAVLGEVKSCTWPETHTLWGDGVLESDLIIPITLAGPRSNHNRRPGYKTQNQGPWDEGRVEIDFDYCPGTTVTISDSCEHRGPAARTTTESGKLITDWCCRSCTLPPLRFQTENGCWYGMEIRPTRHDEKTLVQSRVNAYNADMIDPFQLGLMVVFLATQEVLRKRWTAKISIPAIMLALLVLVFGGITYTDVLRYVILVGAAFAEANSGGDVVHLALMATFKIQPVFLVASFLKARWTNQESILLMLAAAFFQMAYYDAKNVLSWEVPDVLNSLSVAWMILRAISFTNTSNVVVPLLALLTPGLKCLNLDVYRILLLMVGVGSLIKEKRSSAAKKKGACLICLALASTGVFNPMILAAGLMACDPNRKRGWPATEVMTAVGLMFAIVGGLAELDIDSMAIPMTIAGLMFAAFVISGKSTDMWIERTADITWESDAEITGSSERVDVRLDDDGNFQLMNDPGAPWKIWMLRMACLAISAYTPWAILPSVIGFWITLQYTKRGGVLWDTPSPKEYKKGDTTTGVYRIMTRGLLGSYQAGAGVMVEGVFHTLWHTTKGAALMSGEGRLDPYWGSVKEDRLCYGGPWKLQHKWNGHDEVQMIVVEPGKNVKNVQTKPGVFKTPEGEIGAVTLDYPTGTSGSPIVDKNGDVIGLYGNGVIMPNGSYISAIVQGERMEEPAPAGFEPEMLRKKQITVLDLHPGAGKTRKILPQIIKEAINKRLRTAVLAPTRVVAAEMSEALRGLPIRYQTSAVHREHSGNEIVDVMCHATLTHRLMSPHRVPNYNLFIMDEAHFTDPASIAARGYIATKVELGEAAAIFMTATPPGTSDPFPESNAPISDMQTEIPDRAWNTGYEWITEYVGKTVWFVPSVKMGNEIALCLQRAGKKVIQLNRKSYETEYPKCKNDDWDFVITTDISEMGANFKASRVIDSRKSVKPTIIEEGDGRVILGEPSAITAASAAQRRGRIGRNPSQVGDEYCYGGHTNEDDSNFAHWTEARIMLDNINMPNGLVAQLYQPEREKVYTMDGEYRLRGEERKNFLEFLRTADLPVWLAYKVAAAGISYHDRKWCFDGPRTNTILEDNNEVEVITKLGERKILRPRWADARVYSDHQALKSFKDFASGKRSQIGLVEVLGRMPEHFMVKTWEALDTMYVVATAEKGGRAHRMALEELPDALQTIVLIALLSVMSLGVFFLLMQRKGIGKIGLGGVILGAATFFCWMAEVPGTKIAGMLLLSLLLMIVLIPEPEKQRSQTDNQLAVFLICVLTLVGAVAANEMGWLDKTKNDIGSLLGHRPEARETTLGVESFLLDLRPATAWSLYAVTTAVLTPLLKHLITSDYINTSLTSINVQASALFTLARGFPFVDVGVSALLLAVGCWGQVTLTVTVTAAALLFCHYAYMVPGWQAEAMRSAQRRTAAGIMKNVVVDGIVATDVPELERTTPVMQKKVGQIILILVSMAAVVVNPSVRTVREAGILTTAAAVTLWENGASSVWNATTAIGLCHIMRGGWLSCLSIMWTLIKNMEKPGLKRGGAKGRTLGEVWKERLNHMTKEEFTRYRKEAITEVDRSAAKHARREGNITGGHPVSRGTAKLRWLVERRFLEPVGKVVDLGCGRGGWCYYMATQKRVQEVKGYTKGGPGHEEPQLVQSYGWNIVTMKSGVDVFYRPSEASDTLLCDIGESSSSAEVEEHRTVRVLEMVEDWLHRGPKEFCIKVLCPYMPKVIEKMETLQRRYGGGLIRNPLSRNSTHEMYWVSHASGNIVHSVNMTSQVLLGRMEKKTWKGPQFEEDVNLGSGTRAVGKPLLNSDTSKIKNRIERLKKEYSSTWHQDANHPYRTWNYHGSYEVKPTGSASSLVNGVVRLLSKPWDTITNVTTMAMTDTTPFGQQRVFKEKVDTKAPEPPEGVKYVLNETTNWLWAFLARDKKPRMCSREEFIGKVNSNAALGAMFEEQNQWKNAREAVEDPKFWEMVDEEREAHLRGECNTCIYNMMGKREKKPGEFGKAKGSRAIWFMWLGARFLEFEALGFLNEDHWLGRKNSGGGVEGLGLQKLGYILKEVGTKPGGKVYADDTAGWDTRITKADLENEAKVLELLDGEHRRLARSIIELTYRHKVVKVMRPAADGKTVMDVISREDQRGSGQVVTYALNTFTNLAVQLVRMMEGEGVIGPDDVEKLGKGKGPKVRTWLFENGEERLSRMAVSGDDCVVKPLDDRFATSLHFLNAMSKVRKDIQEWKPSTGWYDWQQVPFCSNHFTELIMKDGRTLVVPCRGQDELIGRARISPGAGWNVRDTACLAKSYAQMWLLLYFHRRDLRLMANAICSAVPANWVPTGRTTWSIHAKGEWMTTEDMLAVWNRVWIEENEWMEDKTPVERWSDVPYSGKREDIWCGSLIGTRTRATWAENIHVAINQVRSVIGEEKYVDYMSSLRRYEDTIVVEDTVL

Row | Compound | inhibition [1] | inhibition [2] | IC50 (Genome polyprotein [3]) [µM] | IC50 [4] [µM] | inhibition (dengue virus type 2 [5]) | also measured
1 | CC(C)(C)CN1C(=O)S/C(=C\c2ccc(C(=O)N[C@@H](CCCNC(=N)N)C(=O)N[C@@H](CCCCN)C(=O)N[C@H](C(N)=O)c3ccccc3)cc2)C1=O | 9.7% | 93.5% | 2.03 | 0.58 | 101% | 
2 | CC(C)N1C(=O)S/C(=C\c2ccc(C(=O)N[C@@H](CCCNC(=N)N)C(=O)N[C@@H](CCCCN)C(=O)N[C@H](C(N)=O)c3ccccc3)cc2)C1=O | 8.5% | 94.4% | 3.59 | 0.47 | 99.1% | 
3 | CC(C)(C)CN1C(=O)S/C(=C\c2ccc(C(=O)O)cc2)C1=O |  | 41.1% |  |  | 13.1% | inhibition (dengue virus type 2 [6]): inactive
4 | O=C(O)c1ccc(/C=C2\SC(=O)N(CC34CC5CC(CC(C5)C3)C4)C2=O)cc1 |  | inactive |  |  | inactive | inhibition (dengue virus type 2 [6]): inactive
5 | CC(C)CN1C(=O)S/C(=C\c2ccc(C(=O)N[C@@H](CCCNC(=N)N)C(=O)N[C@@H](CCCCN)C(=O)N[C@H](C(N)=O)c3ccccc3)cc2)C1=O | inactive | 90.7% | 6.24 | 1.01 | 99.6% | 
6 | C#CCN1C(=O)S/C(=C\c2ccc(C(=O)N[C@@H](CCCNC(=N)N)C(=O)N[C@@H](CCCCN)C(=O)N[C@H](C(N)=O)c3ccccc3)cc2)C1=O | 10.9% | 93.1% | 2.36 | 0.99 | 99.2% | 
7 | CCC(CC)N1C(=O)S/C(=C\c2ccc(C(=O)O)cc2)C1=O |  | 40.7% |  |  | 11.2% | inhibition (dengue virus type 2 [6]): inactive
8 | C#CCCN1C(=O)S/C(=C\c2ccc(C(=O)O)cc2)C1=O |  | 20.8% |  |  | inactive | inhibition (dengue virus type 2 [6]): inactive
9 | C#CCCCN1C(=O)S/C(=C\c2ccc(C(=O)N[C@@H](CCCNC(=N)N)C(=O)N[C@@H](CCCCN)C(=O)N[C@H](C(N)=O)c3ccccc3)cc2)C1=O | 10.4% | 105% | 2.75 | 0.85 | 103% | 
10 | C#CCCN1C(=O)S/C(=C\c2ccc(C(=O)N[C@@H](CCCNC(=N)N)C(=O)N[C@@H](CCCCN)C(=O)N[C@H](C(N)=O)c3ccccc3)cc2)C1=O | 13% | 97.8% | 2.12 | 0.46 | 99.9% | Ki [7]: 0.1 µM; Activity (dengue virus type 2 [8]): inactive; inhibition (dengue virus type 2 [9]): Active; Activity (dengue virus type 2 [10]): Dose-dependent effect; Ki [11]: 0.4 µM
11 | CC(C)(C)CCN1C(=O)S/C(=C\c2ccc(C(=O)N[C@@H](CCCNC(=N)N)C(=O)N[C@@H](CCCCN)C(=O)N[C@H](C(N)=O)c3ccccc3)cc2)C1=O | 9.7% | 98.9% | 1.91 | 0.51 | 101% | 
12 | N=C(N)NCCC[C@H](NC(=O)c1ccc(/C=C2\SC(=O)N(C3CCCCCC3)C2=O)cc1)C(=O)N[C@@H](CCCCN)C(=O)N[C@H](C(N)=O)c1ccccc1 | 11.5% | 101% | 2.11 | 0.83 | 100% | 
13 | O=C(O)c1ccc(/C=C2\SC(=O)N(CC3CCCC3)C2=O)cc1 |  | 32.4% |  |  | 15.9% | inhibition (dengue virus type 2 [6]): inactive
14 | CCC(C)N1C(=O)S/C(=C\c2ccc(C(=O)N[C@@H](CCCNC(=N)N)C(=O)N[C@@H](CCCCN)C(=O)N[C@H](C(N)=O)c3ccccc3)cc2)C1=O (some centres undefined) | 38.9% | 92.8% | 2.5 | 0.92 | 102% | 
15 | CC(C)N1C(=O)S/C(=C\c2ccc(C(=O)O)cc2)C1=O |  | 34.8% |  |  | 16.3% | inhibition (dengue virus type 2 [6]): inactive
16 | O=C(O)c1ccc(/C=C2\SC(=O)N(CC3CCCCC3)C2=O)cc1 |  | 35% |  |  | 23% | inhibition (dengue virus type 2 [6]): inactive

Second part, led by results:

Row | inhibition [1] | inhibition [2] | IC50 (Genome polyprotein [3]) [µM] | IC50 [4] [µM] | Compound | inhibition (dengue virus type 2 [5]) | also measured
17 | 8.7% | 99.2% | 1.35 | 0.65 | CCC(CC)CN1C(=O)S/C(=C\c2ccc(C(=O)N[C@@H](CCCNC(=N)N)C(=O)N[C@@H](CCCCN)C(=O)N[C@H](C(N)=O)c3ccccc3)cc2)C1=O | 100% | 
18 | 6.6% | 107% | 1.27 | 0.74 | N=C(N)NCCC[C@H](NC(=O)c1ccc(/C=C2\SC(=O)N(CC34CC5CC(CC(C5)C3)C4)C2=O)cc1)C(=O)N[C@@H](CCCCN)C(=O)N[C@H](C(N)=O)c1ccccc1 | 102% | 
19 | 8% | 95.9% | 1.39 | 0.78 | N=C(N)NCCC[C@H](NC(=O)c1ccc(/C=C2\SC(=O)N(CC3CCC3)C2=O)cc1)C(=O)N[C@@H](CCCCN)C(=O)N[C@H](C(N)=O)c1ccccc1 | 99.7% | 
20 | 7.3% | 101% | 1.13 | 1.92 | N=C(N)NCCC[C@H](NC(=O)c1ccc(/C=C2\SC(=O)N(CCC3CCCCC3)C2=O)cc1)C(=O)N[C@@H](CCCCN)C(=O)N[C@H](C(N)=O)c1ccccc1 | 99.9% | 
21 | 9.5% | 98% | 1.71 | 0.79 | N=C(N)NCCC[C@H](NC(=O)c1ccc(/C=C2\SC(=O)N(C3CCCCC3)C2=O)cc1)C(=O)N[C@@H](CCCCN)C(=O)N[C@H](C(N)=O)c1ccccc1 | 101% | 
22 | 7.3% | 95.4% | 1.76 | 0.9 | CC(C)CCN1C(=O)S/C(=C\c2ccc(C(=O)N[C@@H](CCCNC(=N)N)C(=O)N[C@@H](CCCCN)C(=O)N[C@H](C(N)=O)c3ccccc3)cc2)C1=O | 100% | 
23 | 4.7% | 95.3% | 1.69 | 0.62 | N=C(N)NCCC[C@H](NC(=O)c1ccc(/C=C2\SC(=O)N(C3CCC3)C2=O)cc1)C(=O)N[C@@H](CCCCN)C(=O)N[C@H](C(N)=O)c1ccccc1 | 100% | 
24 | 10.1% | 98.8% | 1.01 | 0.85 | N=C(N)NCCC[C@H](NC(=O)c1ccc(/C=C2\SC(=O)N(CC3CCCC3)C2=O)cc1)C(=O)N[C@@H](CCCCN)C(=O)N[C@H](C(N)=O)c1ccccc1 | 100% | 
25 | 6.9% | 99.6% | 0.75 | 1.05 | N=C(N)NCCC[C@H](NC(=O)c1ccc(/C=C2\SC(=O)N(CC3CCCCC3)C2=O)cc1)C(=O)N[C@@H](CCCCN)C(=O)N[C@H](C(N)=O)c1ccccc1 | 99.3% | Ki (Genome polyprotein [12]): 0.82 µM; Ki (Genome polyprotein [13]): 1.3 µM; inhibition [14]: Active
26 | 8% | 95% | 1.12 | 0.74 | CCC(CC)N1C(=O)S/C(=C\c2ccc(C(=O)N[C@@H](CCCNC(=N)N)C(=O)N[C@@H](CCCCN)C(=O)N[C@H](C(N)=O)c3ccccc3)cc2)C1=O | 99.3% | 
